Reference: ChEMBL document CHEMBL1153373, “Effect of ring size on conformation and biological activity of cyclic cationic antimicrobial peptides” (J Med Chem, 2009)
Values after ≈ are worked out from the molar mass of the structure shown. Square brackets hold non-standard residues; d marks the D form. Peptide text beside a SMILES is read from it.

Assays:
[1] = system: Staphylococcus epidermidis; test: Antimicrobial activity against Staphylococcus epidermidis after 24 hrs by standard microtiter dilution method; format: functional
[2] = system: Candida albicans; test: Antimicrobial activity against Candida albicans after 24 hrs by standard microtiter dilution method; format: functional
Method in brief: (§1)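 Fungal MICs were determined by standard microtitre dilution, taken as the lowest peptide concentration inhibiting growth after 24 h incubation at 37 °C.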

[3] = system: Enterobacter cloacae; test: Antimicrobial activity against Enterobacter cloacae after 24 hrs by standard microtiter dilution method; format: functional
[4] = system: Streptococcus pneumoniae; test: Antimicrobial activity against Streptococcus pneumoniae after 24 hrs by standard microtiter dilution method; format: functional
[5] = system: Escherichia coli; test: Antimicrobial activity against Escherichia coli after 24 hrs by standard microtiter dilution method; format: functional
[6] = system: Acinetobacter calcoaceticus; test: Antimicrobial activity against Acinetobacter calcoaceticus after 24 hrs by standard microtiter dilution method; format: functional
[7] = system: Cryptococcus neoformans; test: Antimicrobial activity against Cryptococcus neoformans after 24 hrs by standard microtiter dilution method; format: functional; method in brief: as §1
[8] = system: Enterococcus faecalis; test: Antimicrobial activity against Enterococcus faecalis after 24 hrs by standard microtiter dilution method; format: functional
[9] = Therapeutic index, ratio of hemolytic activity in human RBC to MIC for Enterobacter cloacae; conditions: human red blood cells (RBC), read-out: TI
[10] = system: Streptococcus mitis; test: Antimicrobial activity against Streptococcus mitis after 24 hrs by standard microtiter dilution method; format: functional
[11] = system: Stenotrophomonas maltophilia; test: Antimicrobial activity against Stenotrophomonas maltophilia after 24 hrs by standard microtiter dilution method; format: functional
[12] = system: Staphylococcus aureus; test: Antimicrobial activity against Staphylococcus aureus after 24 hrs by standard microtiter dilution method; format: functional
[13] = system: Streptococcus pyogenes; test: Antimicrobial activity against Streptococcus pyogenes after 24 hrs by standard microtiter dilution method; format: functional
[14] = system: Corynebacterium jeikeium; test: Antimicrobial activity against Corynebacterium jeikeium after 24 hrs by standard microtiter dilution method; format: functional
[15] = system: Klebsiella pneumoniae; test: Antimicrobial activity against Klebsiella pneumoniae after 24 hrs by standard microtiter dilution method; format: functional
[16] = Therapeutic index, ratio of hemolytic activity in human RBC to MIC for Candida albicans; conditions: human red blood cells (RBC), read-out: TI
[17] = Therapeutic index, ratio of hemolytic activity in human RBC to MIC for Staphylococcus epidermidis; conditions: human red blood cells (RBC), read-out: TI
[18] = Therapeutic index, ratio of hemolytic activity in human RBC to MIC for Acinetobacter calcoaceticus; conditions: human red blood cells (RBC), read-out: TI
[19] = Therapeutic index, ratio of hemolytic activity in human RBC to MIC for Streptococcus pneumoniae; conditions: human red blood cells (RBC), read-out: TI
[20] = system: Pseudomonas aeruginosa; test: Antimicrobial activity against Pseudomonas aeruginosa after 24 hrs by standard microtiter dilution method; format: functional
[21] = system: Serratia marcescens; test: Antimicrobial activity against Serratia marcescens after 24 hrs by standard microtiter dilution method; format: functional

Compound | MIC [3] [µg/mL] | MIC [4] [µg/mL] | MIC [5] [µg/mL] | MIC [6] [µg/mL] | MIC [7] [µg/mL] | MIC [8] [µg/mL] | MIC [10] [µg/mL] | MIC [11] [µg/mL] | MIC [12] [µg/mL] | MIC [14] [µg/mL] | MIC [15] [µg/mL] | other results
CC(C)C[C@@H]1NC(=O)[C@H](CCCCN)NC(=O)[C@H](C(C)C)NC(=O)[C@@H]2CCCN2C(=O)[C@@H](Cc2ccc(O)cc2)NC(=O)[C@H](CC(C)C)NC(=O)[C@H](CCCCN)NC(=O)[C@H](C(C)C)NC(=O)[C@H](CCCCN)NC(=O)[C@H](CC(C)C)NC(=O)[C@H](CCCCN)NC(=O)[C@@H]2CCCN2C(=O)[C@@H](Cc2ccc(O)cc2)NC(=O)[C@H](CCCCN)NC(=O)[C@H](C(C)C)NC(=O)[C@H](CCCCN)NC1=O (cyclo(VKLKVK[dY]PKLKVKL[dY]P)) | 64 (≈ 33.2 µM) | 1 (≈ 0.519 µM) | 4 (≈ 2.08 µM) | 2 (≈ 1.04 µM) | 64 (≈ 33.2 µM) | 4 (≈ 2.08 µM) | – | – | – | – | – | MIC [1]: 2 µg/mL (≈ 1.04 µM); MIC [2]: 64 µg/mL (≈ 33.2 µM)
CC(C)C[C@@H]1NC(=O)[C@H](CCCCN)NC(=O)[C@H](C(C)C)NC(=O)[C@@H]2CCCN2C(=O)[C@@H](Cc2ccc(O)cc2)NC(=O)[C@H](CC(C)C)NC(=O)[C@H](CCCCN)NC(=O)[C@H](C(C)C)NC(=O)[C@H](CCCCN)NC(=O)[C@H](CC(C)C)NC(=O)[C@H](CCCCN)NC(=O)[C@@H]2CCCN2C(=O)[C@@H](Cc2ccc(O)cc2)NC(=O)[C@H](C(C)C)NC(=O)[C@H](CCCCN)NC1=O (cyclo(VKLKV[dY]PKLKVKL[dY]P)) [listing 1 of 2 here] | – | – | – | – | – | – | – | – | – | – | – | selectivity ratio [9]: 2
CC(C)C[C@@H]1NC(=O)[C@H](CCCCN)NC(=O)[C@H](C(C)C)NC(=O)[C@@H]2CCCN2C(=O)[C@@H](Cc2ccc(O)cc2)NC(=O)[C@H](CC(C)C)NC(=O)[C@H](CCCCN)NC(=O)[C@H](C(C)C)NC(=O)[C@H](CCCCN)NC(=O)[C@H](CC(C)C)NC(=O)[C@H](CCCCN)NC(=O)[C@@H]2CCCN2C(=O)[C@@H](Cc2ccc(O)cc2)NC(=O)[C@H](C(C)C)NC(=O)[C@H](CCCCN)NC1=O (cyclo(VKLKV[dY]PKLKVKL[dY]P)) [listing 2 of 2 here] | – | 0.5 (≈ 0.278 µM) | – | 2 (≈ 1.11 µM) | 1 (≈ 0.556 µM) | 2 (≈ 1.11 µM) | 0.5 (≈ 0.278 µM) | 4 (≈ 2.22 µM) | 2 (≈ 1.11 µM) | 2 (≈ 1.11 µM) | 8 (≈ 4.45 µM) | MIC [13]: 0.5 µg/mL (≈ 0.278 µM)
CC(C)C[C@@H]1NC(=O)[C@H](CCCCN)NC(=O)[C@H](C(C)C)NC(=O)[C@@H]2CCCN2C(=O)[C@@H](Cc2ccc(O)cc2)NC(=O)[C@H](CC(C)C)NC(=O)[C@H](CCCCN)NC(=O)[C@H](C(C)C)NC(=O)[C@H](CCCCN)NC(=O)[C@H](CC(C)C)NC(=O)[C@@H]2CCCN2C(=O)[C@@H](Cc2ccc(O)cc2)NC(=O)[C@H](CCCCN)NC1=O (cyclo(VKLK[dY]PLKVKL[dY]P)) | – | – | 16 (≈ 10.2 µM) | – | – | 4 (≈ 2.55 µM) | 0.5 (≈ 0.318 µM) | – | 4 (≈ 2.55 µM) | 2 (≈ 1.27 µM) | 8 (≈ 5.09 µM) | –
CC(C)C[C@@H]1NC(=O)[C@H](CCCCN)NC(=O)[C@H](C(C)C)NC(=O)[C@@H]2CCCN2C(=O)[C@@H](Cc2ccc(O)cc2)NC(=O)[C@H](CC(C)C)NC(=O)[C@H](CCCCN)NC(=O)[C@H](C(C)C)NC(=O)[C@@H]2CCCN2C(=O)[C@@H](Cc2ccc(O)cc2)NC(=O)[C@H](CCCCN)NC1=O (cyclo(VKLK[dY]PVKL[dY]P)) [listing 1 of 2 here] | – | – | – | – | – | – | – | – | – | – | – | selectivity ratio [16]: 16; selectivity ratio [17]: 128; selectivity ratio [18]: 255; selectivity ratio [19]: 255
CC(C)C[C@@H]1NC(=O)[C@H](CCCCN)NC(=O)[C@H](C(C)C)NC(=O)[C@@H]2CCCN2C(=O)[C@@H](Cc2ccc(O)cc2)NC(=O)[C@H](CC(C)C)NC(=O)[C@H](CCCCN)NC(=O)[C@H](C(C)C)NC(=O)[C@@H]2CCCN2C(=O)[C@@H](Cc2ccc(O)cc2)NC(=O)[C@H](CCCCN)NC1=O (cyclo(VKLK[dY]PVKL[dY]P)) [listing 2 of 2 here] | 256 (≈ 193 µM) | 8 (≈ 6.02 µM) | 64 (≈ 48.1 µM) | 8 (≈ 6.02 µM) | 32 (≈ 24.1 µM) | 32 (≈ 24.1 µM) | – | 64 (≈ 48.1 µM) | 64 (≈ 48.1 µM) | 2 (≈ 1.5 µM) | 64 (≈ 48.1 µM) | MIC [20]: 256 µg/mL (≈ 193 µM)
CC(C)C[C@@H]1NC(=O)[C@H](CCCCN)NC(=O)[C@@H]2CCCN2C(=O)[C@@H](Cc2ccc(O)cc2)NC(=O)[C@H](CCCCN)NC(=O)[C@H](C(C)C)NC(=O)[C@H](CC(C)C)NC(=O)[C@H](CCCCN)NC(=O)[C@H](C(C)C)NC(=O)[C@@H]2CCCN2C(=O)[C@@H](Cc2ccc(O)cc2)NC(=O)[C@H](CC(C)C)NC(=O)[C@H](CCCCN)NC(=O)[C@H](C(C)C)NC(=O)[C@H](CCCCN)NC1=O (cyclo(VKLVK[dY]PKLKVKL[dY]P)) | 256 (≈ 142 µM) | – | 16 (≈ 8.9 µM) | – | – | 4 (≈ 2.22 µM) | 4 (≈ 2.22 µM) | 8 (≈ 4.45 µM) | 32 (≈ 17.8 µM) | 1 (≈ 0.556 µM) | 8 (≈ 4.45 µM) | MIC [21]: 256 µg/mL (≈ 142 µM); MIC [1]: 16 µg/mL (≈ 8.9 µM)
